High-throughput results deposited in PubChem by The Scripps Research Institute Molecular Screening Center.
LEDGF integ inh: blocks HIV-1 LEDGF/p75-dependent DNA integration; TR-FRET IN-LEDGF/p75 DNA integration, Eu/Cy5; inhibition, % at 3.7 µM; hit rate 0.64% among 370,000; AID 743269;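 active = inhibition above the screen-wide mean plus 3 SD, cut at about 13% in these data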;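 note: signal is the Cy5 over europium emission ratio at 671 and 618 nm; 0% = plate median of compound wells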
MBD2 DNA inh: MBD2-methylated oligo binding inhibition. Q9UBB5. TR-FRET, MBD2 binding to methylated oligonucleotide. inhibition, % at 4.4 µM. hit rate 0.31% among 370,000. AID 686964; in the data active = inhibition above about 13%
ASAP1 inh: blocks human ASAP1-stimulated Arf1 GTP hydrolysis | inhibition, % at 16.5 µM | hit rate 0.19% among 360,000 | AID 624377 | GDP FP detection; in the data active = inhibition above about 25%;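 note: 0% = vehicle with enzyme and substrate and 100% = no enzyme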
TDP2 inh: blocks human TDP2 phosphodiesterase activity; hit rate 0.34% among 370,000; O95551; inhibition, % at 12.8 µM; AID 720702; recombinant TDP2, T5PNP hydrolysis, p-nitrophenol absorbance 415 nm;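 active = inhibition above the mean of all tested compounds plus 3 SD, set per campaign, cut at about 25% in these data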;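 note: 0% = DMSO with enzyme and 100% = buffer with substrate but no TDP2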
Target sequence (O95551 whole entry, looked up): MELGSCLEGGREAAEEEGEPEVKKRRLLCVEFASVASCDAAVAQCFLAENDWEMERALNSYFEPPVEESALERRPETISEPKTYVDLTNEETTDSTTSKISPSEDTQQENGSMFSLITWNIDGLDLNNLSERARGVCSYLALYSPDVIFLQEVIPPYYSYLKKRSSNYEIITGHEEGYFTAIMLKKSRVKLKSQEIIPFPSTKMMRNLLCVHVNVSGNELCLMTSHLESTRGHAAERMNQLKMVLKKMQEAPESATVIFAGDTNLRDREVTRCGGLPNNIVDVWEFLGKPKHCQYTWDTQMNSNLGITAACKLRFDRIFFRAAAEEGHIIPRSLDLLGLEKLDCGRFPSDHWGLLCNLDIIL
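System – recombinant human TDP2 · Amount – 120 nM TDP2 per well · Buffer or medium – Mg2+-containing Tris-HCl buffer, pH 7.5 · Reagent – T5PNP substrate, 5 mM · Dosing – 12.8 µM single point, 1% DMSO · Incubation – 2 h at 37 °C · Measured by – epi absorbance · Read-out basis – percent inhibition · Benchmarks – high control without enzyme, low control DMSO plus TDP2 · Repeats – singlicate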
UHRF1 binding: UHRF1 methyl-DNA binding inhibition; inhibition, % at 4.4 µM; Q96T88; UHRF1 binding to methylated oligo, TR-FRET; AID 687016; hit rate 0.75% among 370,000; in the data active = inhibition above about 21%;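 note: UHRF1 SRA domain binding a hemimethylated CpG hairpin DNA probe; 0% = median of test compound wells and 100% = reference inhibitor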
ARFGAP1 inh: rat ARFGAP1 inhibition; inhibition, % at 16.5 µM; hit rate 0.26% among 360,000; Q62848; Arfgap1-stimulated ARF1 GTP hydrolysis, GDP FP detection;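 active = inhibition above a per-plate limit, mean inhibition of low control wells plus 3 SD, cut at about 25% in these data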;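 note: 0% = DMSO wells with enzyme and 100% = wells lacking Arfgap1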
Target sequence (Q62848 1-136 limits assumed): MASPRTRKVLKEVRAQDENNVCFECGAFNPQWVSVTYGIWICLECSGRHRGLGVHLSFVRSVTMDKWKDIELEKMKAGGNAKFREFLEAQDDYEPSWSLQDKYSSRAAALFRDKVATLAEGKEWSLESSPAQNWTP
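Assay system: Rat Arfgap1 GAP domain (His6, aa 1-136), purified enzyme | Buffer or medium: HEPES 25 mM pH 7.5, NaCl 150 mM, MgCl2, DTT | Schedule: GTP hydrolysis reaction 2 h at 25 °C | Signal: FP of antibody-bound GDP Alexa 633 tracer, ex 620/em 688 nm | Measure: Percent inhibition of Arfgap1-stimulated GTP hydrolysis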
Starred values were filed as active, the others as inactive; · = no result given. This is a sample that favours compounds with a hit; in the whole collection about 2% have one here.

SMILES | LEDGF integ inh | MBD2 DNA inh | ASAP1 inh | TDP2 inh | UHRF1 binding | ARFGAP1 inh
CCCC(=O)N/C(N)=N/c1nc(C)c2ccccc2n1 | -3 | -1 | -4 | -12 | 34* | 9
CCCCNc1c(-c2ccc(SC3CCCCC3)c(OC)c2)nc2ccc(Cl)cn12 | 11 | 10 | 0 | 24 | 24* | 4
CCOC(=O)c1cc(CNC(=O)c2c(C)oc3c2CCCC3)c(C)o1 | -2 | -2 | 4 | -14 | 1 | 2
CN(CC(=O)Nc1cccc2ccccc12)C(=O)c1ccc(F)cc1F | 0 | 3 | 3 | 6 | 29* | 7
CN(c1ncc(C(F)(F)F)cc1Cl)N1C(=O)c2cccc([N+](=O)[O-])c2C1=O | 4 | 1 | 9 | -14 | 23* | -2
Cc1ccc(NC(=O)CN2C(=O)N/C(=C/c3cccn3-c3ccc(C(=O)O)cc3)C2=O)cc1 | 57* | 72* | -14 | 16 | 102* | -9
COc1ccc2c(c1)C[C@@H](CON1C(C)(C)CCCC1(C)C)N2S(=O)(=O)c1ccc(C)cc1 | 6 | -5 | · | -5 | -1 | ·
COC(=O)c1ccc2nc(C(C)(C)C)c(Cc3ccc(OC)cc3C)n2c1 | -1 | 9 | -3 | 7 | 22* | 10
CCc1ccc(S(=O)(=O)Nc2ccc(-c3ccc4nncn4n3)cc2)s1 | -4 | 0 | 7 | -2 | 23* | 6
COc1ccc(-c2nnc(SCC(=O)Nc3cccc4ccccc34)n2Cc2ccco2)cc1 | 0 | -2 | · | 0 | 2 | ·
CS(=O)(=O)c1nc(-c2ccc(Br)cc2)cs1 | -1 | 1 | · | 6 | -1 | ·
CN1CCN(C(=O)Cn2ncc3c([nH]c4ccccc43)c2=O)CC1 | 4 | 4 | -10 | 10 | 23* | 4
S=C(Nc1ccc(Cl)cc1)NN1CCOCC1 | 0 | 10 | 6 | 6 | 30* | -1
COc1ccc(/C=N/NC(=O)CN(C2=NS(=O)(=O)c3ccccc32)c2ccccc2)cc1 | -1 | 8 | -9 | 0 | 0 | -8
Cc1cc(=O)n2[nH]c(-c3ccc(F)cc3)cc2n1 | 1 | 2 | -14 | 1 | -3 | -5
Cc1ccc(/C=N/NC(=O)CNC(=O)c2cccs2)o1 | -4 | -1 | 1 | -16 | 0 | 17
CCCCCCCCN1C(=O)[C@@H](CC(=O)NCC23CC4CC(CC(C4)C2)C3)C[C@@]2(C(=O)OC)C1=C[C@H](C(C)C)O[C@@H]2C1CC1 | -1 | -1 | · | 5 | -1 | ·
CCCCNCC(O)(c1ccc(Cl)cc1)c1ccc(Cl)cc1 | -2 | 2 | -3 | 3 | 57* | -2
Cc1cccc(Nc2nc(-c3sc(C)nc3C)cs2)c1 | 1 | 5 | 12 | 1 | 25* | 13
C#CCOCCOCCOCCNc1nc(N2CCN(C(=O)[C@H](CCC(=O)O)n3cc(CN)nn3)CC2)nc(N2CCN(C(=O)[C@H](CCC(=O)O)n3cc([C@@H](N)[C@H](C)CC)nn3)CC2)n1 | 8 | 6 | 1 | -6 | 22* | -6
COc1cccc(CC(=O)OCC(=O)NC2(C#N)CCCC2)c1 | -1 | 0 | 2 | 1 | -1 | 2
C/C=C/c1ccc([C@@H]2[C@H](CO)N(S(C)(=O)=O)[C@H]2CN(C)C(=O)CC)cc1 | -2 | 5 | · | 4 | 2 | ·
CCCCOc1ccc(C(=O)Nc2ccc(N3CCN(C(C)=O)CC3)cc2)cc1 | -6 | 5 | -9 | -3 | 10 | 2
Cc1nc(C(=O)N2CCc3c([nH]c4ccccc34)C2c2cc(F)ccc2F)cs1 (centres undefined) | 2 | -2 | 2 | -5 | 4 | 20
CN(C)c1cccc(C(=O)OCc2cc(=O)oc3cc(O)ccc23)c1 | 5 | 8 | 3 | 4 | 24* | 7
SMILES | LEDGF integ inh | MBD2 DNA inh | ASAP1 inh | TDP2 inh | UHRF1 binding | ARFGAP1 inh
CCN(CC)C(=O)C1CCC(CNS(=O)(=O)c2cccc3cccnc23)CC1 (centres undefined) | 1 | -3 | -7 | 0 | -2 | 3
COC(=O)c1cnn(-c2ccc(F)cc2F)c1/C=N/NC(=S)Nc1ccccc1 | -1 | -3 | · | -1 | 2 | ·
Cc1ccc(C(=O)NCc2ccc3c(c2)OCO3)c(C)c1 | 1 | 9 | 5 | -8 | 5 | 7
COC(=O)c1ccc2nc(-c3ccco3)c(Cc3ccccc3OC)n2c1 | 9 | 16* | -6 | 4 | 26* | 2
O=S(=O)(N=C1C=CC(=NS(=O)(=O)c2ccccc2)c2ccccc21)c1ccccc1 | 9 | -8 | 11 | 7 | 5 | 10
CCOC(=O)CN1C(=O)C(O)(CC(=O)c2cccc(OC)c2)c2ccccc21 (centres undefined) | -3 | 8 | 12 | -3 | 4 | 26*
Cc1cc(C)cc(N(CC(=O)NC2CCC(C)CC2)S(=O)(=O)c2ccc(Br)s2)c1 (centres undefined) | 6 | -3 | · | 7 | -1 | ·
Cc1ccc(C)n1-c1cc([N+](=O)[O-])ccc1-n1ccnc1 | -1 | -1 | 13 | -16 | -1 | 1
COC(=O)/C=c1/s/c(=C(/C#N)C(=O)N2CCOCC2)n(-c2ccccc2)c1=O | -2 | 2 | 8 | -9 | 80* | 6
CCC[C@H]1[C@@H](N(C)Cc2cccs2)CC[C@@]23CCCN2C(=O)CCC[C@@H]13 | -5 | 1 | · | -11 | 0 | ·
COc1cccc(C2c3c(ncn(-c4ccccc4)c3=N)Oc3ccc4ccccc4c32)c1 (centres undefined) | -3 | 1 | · | 9 | 0 | ·
O=S1(=O)C=CCN1Cc1cn(Cc2ccc(Cl)cc2)nn1 | 2 | -1 | · | 5 | 2 | ·
CC1CC(C)CN(S(=O)(=O)N2CCCC(C(=O)NCc3ccccc3Cl)C2)C1 (centres undefined) | 1 | 10 | -1 | -10 | 22* | -2
CCCc1nc2ccc(C)cn2c1Cc1ccccc1OC | -1 | 10 | 5 | 1 | 22* | -6
CC(C)N1CCCCC(NC(=O)c2cccc(C(F)(F)F)c2)C1=O (centres undefined) | 6 | -2 | · | -4 | 0 | ·
O=C(c1cccc(NS(=O)(=O)c2ccccc2)c1)N1CCCC1 | 0 | 1 | -6 | 6 | -1 | 12
CC[C@@]12C(=O)N(c3ccccc3)C(=O)N1[C@H](c1cccc(C)c1)[C@@H]1C(=O)N(Cc3ccccc3)C(=O)[C@@H]12 | 10 | 7 | 8 | 11 | 24* | 14
CC(C)(C)c1ccc(-c2nnc(SCC(=O)Nc3ccc(S(=O)(=O)Nc4nccs4)cc3)n2Cc2ccco2)cc1 | 1 | -1 | · | -5 | 1 | ·
O=C(O)c1ccc(N2C(=O)c3cccc4c(C(=O)O)ccc(c34)C2=O)cc1 | 3 | 6 | -1 | -3 | 24* | 6
